Data as given in ChEMBL document CHEMBL5724801, “EUbOPEN Chemogenomics Library - Multiplex” (2024).
“And” between values parts separate entries of the source, which are not always exact repeats. Identical values can stand only once.

Test system: Fibroblast
Assay: Multiplex assay against human fibroblast
Format: toxicity, cell-based
In short: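 Hoechst33342, BioTracker Green Microtubule Cytoskeleton Dye, MitoTracker Red and Annexin V Alexa Fluor 680 were added to live cells at seeding, and imaging on a CQ1 microscope at 37°C and 5% CO2 followed compound addition. Gating by CellPathfinder machine learning separated cells into Hoechst high-intensity objects or normal cells, then normal cells into healthy, pyknosed or fragmented nuclei, then pyknosed cells into mitotic or apoptotic. Per cents of healthy-nucleus cells are reported for the tubulin, mitochondrial-mass and membrane-permeability phenotypes.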

[1] = 12 h, 1 µM, compound concentration 1 uM
[2] = 12 h, 10 µM, compound concentration 10 uM
[3] = 24 h, 1 µM, compound concentration 1 uM
[4] = 24 h, 10 µM, compound concentration 10 uM
[5] = 48 h, 1 µM, compound concentration 1 uM
[6] = 48 h, 10 µM, compound concentration 10 uM

## CN(C)CCOc1ccc(/C(=C(/CCCO)c2ccccc2)c2ccc(O)cc2)cc1
[1]
  Population Apoptotic (%): 9.46% and 11.76%
  Population Fragmented Nuclei (%): 12.72% and 6.58%
  Population Healthy Nuclei (%): 54.82% and 78.51%
  Population Hoechst High Intensity Objects (%): 0%
  Population Membrane Permeable-Phenotype (%): 2.4% and 1.12%
  Population Mitochondria Different-Phenotype (%): 12.8% and 16.2%
  Population Mitotic Cells (%): 90.54% and 88.24%
  Population Normal (%): 100%
  Population Pyknosed Nuclei (%): 32.46% and 14.91%
  Population Tubulin-Different-Phenotype (%): 20.8% and 30.73%
  Total Cell Count: 228
[2]
  Population Apoptotic (%): 12.82% and 32.5%
  Population Fragmented Nuclei (%): 12.81% and 6.25%
  Population Healthy Nuclei (%): 54.96% and 65.97%
  Population Hoechst High Intensity Objects (%): 0%
  Population Membrane Permeable-Phenotype (%): 12.03% and 4.21%
  Population Mitochondria Different-Phenotype (%): 33.83% and 24.74%
  Population Mitotic Cells (%): 87.18% and 67.5%
  Population Normal (%): 100%
  Population Pyknosed Nuclei (%): 32.23% and 27.78%
  Population Tubulin-Different-Phenotype (%): 69.92% and 80%
  Total Cell Count: 242 and 288
[3]
  Population Fragmented Nuclei (%): 7.69% and 4.15%
  Population Healthy Nuclei (%): 73.68% and 82.16%
  Population Hoechst High Intensity Objects (%): 0%
  Population Membrane Permeable-Phenotype (%): 2.2% and 3.03%
  Population Mitochondria Different-Phenotype (%): 9.34% and 7.58%
  Population Mitotic Cells (%): 93.48% and 78.79%
  Population Normal (%): 100%
  Population Pyknosed Nuclei (%): 18.62% and 13.69%
  Population Tubulin-Different-Phenotype (%): 22.53% and 32.32%
  Total Cell Count: 247 and 241
[4]
  Population Apoptotic (%): 20.78% and 46.67%
  Population Fragmented Nuclei (%): 6.59% and 4.58%
  Population Healthy Nuclei (%): 63.57% and 79.58%
  Population Hoechst High Intensity Objects (%): 0%
  Population Membrane Permeable-Phenotype (%): 6.1% and 8.41%
  Population Mitochondria Different-Phenotype (%): 37.8% and 22.57%
  Population Mitotic Cells (%): 79.22% and 53.33%
  Population Normal (%): 100%
  Population Pyknosed Nuclei (%): 29.84% and 15.85%
  Population Tubulin-Different-Phenotype (%): 85.37% and 84.07%
  Total Cell Count: 258 and 284
[5]
  Population Apoptotic (%): 53.33% and 35.71%
  Population Fragmented Nuclei (%): 8.78% and 7.97%
  Population Healthy Nuclei (%): 85.5% and 86.45%
  Population Hoechst High Intensity Objects (%): 0%
  Population Membrane Permeable-Phenotype (%): 0% and 4.61%
  Population Mitotic Cells (%): 46.67% and 64.29%
  Population Normal (%): 100%
  Population Pyknosed Nuclei (%): 5.73% and 5.58%
  Total Cell Count: 262 and 251
[6]
  Population Apoptotic (%): 35.29% and 73.91%
  Population Fragmented Nuclei (%): 11.83% and 8.67%
  Population Healthy Nuclei (%): 83.6% and 83.67%
  Population Hoechst High Intensity Objects (%): 0%
  Population Membrane Permeable-Phenotype (%): 2.89% and 5.58%
  Population Mitochondria Different-Phenotype (%): 6.75% and 12.75%
  Population Mitotic Cells (%): 64.71% and 26.09%
  Population Normal (%): 100%
  Population Pyknosed Nuclei (%): 4.57% and 7.67%
  Population Tubulin-Different-Phenotype (%): 53.05% and 80.48%
  Total Cell Count: 372 and 300

## CCC(=O)OCC(=O)[C@@]1(OC(=O)CC)[C@@H](C)C[C@H]2[C@@H]3CCC4=CC(=O)C=C[C@]4(C)[C@@]3(Cl)[C@@H](O)C[C@@]21C [BECLOMETHASONE DIPROPIONATE]
[1]
  Population Apoptotic (%): 38% and 42%
  Population Fragmented Nuclei (%): 13% and 30%
  Population Healthy Nuclei (%): 73% and 40%
  Population Hoechst High Intensity Objects (%): 3%
  Population Membrane Permeable-Phenotype (%): 1% and 5%
  Population Mitochondria Different-Phenotype (%): 2% and 10%
  Population Mitotic Cells (%): 61% and 57%
  Population Normal (%): 96%
  Population Pyknosed Nuclei (%): 13% and 30%
  Population Tubulin-Different-Phenotype (%): 47% and 63%
  Total Cell Count: 135 and 155
[2]
  Population Apoptotic (%): 40%
  Population Healthy Nuclei (%): 69% and 42%
  Population Hoechst High Intensity Objects (%): 8% and 5%
  Population Mitochondria Different-Phenotype (%): 17% and 20%
  Population Mitotic Cells (%): 60% and 59%
  Population Normal (%): 91% and 94%
  Population Pyknosed Nuclei (%): 20% and 24%
  Population Tubulin-Different-Phenotype (%): 87% and 94%
  Total Cell Count: 157 and 96
[3]
  Population Apoptotic (%): 50% and 47%
  Population Fragmented Nuclei (%): 16% and 30%
  Population Healthy Nuclei (%): 65% and 45%
  Population Hoechst High Intensity Objects (%): 1% and 6%
  Population Membrane Permeable-Phenotype (%): 3% and 7%
  Population Mitochondria Different-Phenotype (%): 2% and 7%
  Population Mitotic Cells (%): 50% and 52%
  Population Normal (%): 98% and 93%
  Population Pyknosed Nuclei (%): 18% and 24%
  Population Tubulin-Different-Phenotype (%): 34% and 60%
  Total Cell Count: 134 and 150
[4]
  Population Apoptotic (%): 40% and 19%
  Population Fragmented Nuclei (%): 13% and 38%
  Population Healthy Nuclei (%): 66% and 40%
  Population Hoechst High Intensity Objects (%): 6%
  Population Mitochondria Different-Phenotype (%): 30% and 12%
  Population Mitotic Cells (%): 59% and 80%
  Population Normal (%): 93%
  Population Pyknosed Nuclei (%): 19% and 21%
  Population Tubulin-Different-Phenotype (%): 86% and 79%
  Total Cell Count: 148 and 104
[5]
  Population Apoptotic (%): 28% and 52%
  Population Fragmented Nuclei (%): 13% and 31%
  Population Healthy Nuclei (%): 56% and 41%
  Population Hoechst High Intensity Objects (%): 3% and 7%
  Population Membrane Permeable-Phenotype (%): 1% and 5%
  Population Mitochondria Different-Phenotype (%): 15% and 9%
  Population Mitotic Cells (%): 71% and 47%
  Population Normal (%): 96% and 92%
  Population Pyknosed Nuclei (%): 30% and 27%
  Population Tubulin-Different-Phenotype (%): 61% and 54%
  Total Cell Count: 132 and 143
[6]
  Population Apoptotic (%): 67% and 37%
  Population Fragmented Nuclei (%): 21% and 33%
  Population Healthy Nuclei (%): 54% and 33%
  Population Hoechst High Intensity Objects (%): 6% and 3%
  Population Membrane Permeable-Phenotype (%): 0% and 18%
  Population Mitotic Cells (%): 32% and 62%
  Population Normal (%): 93% and 96%
  Population Pyknosed Nuclei (%): 24% and 33%
  Population Tubulin-Different-Phenotype (%): 76% and 84%
  Total Cell Count: 162 and 99
